Data published in ChEMBL document CHEMBL4196022, “Alkynyl-containing phenylthiazoles: Systemically active antibacterial agents effective against methicillin-resistant Staphylococcus aureus (MRSA)” (Eur J Med Chem, 2018).
pEC50: −log10 of the molar value. In brackets after ≈: the same amount, converted by molar mass. Activity calls are given as the source filed them. The rule behind the calls is not given here.

Assays:
Mus musculus [1] = test: Induction of inflammation in Balb/c mouse infected with methicillin-resistant Staphylococcus aureus USA300 assessed as redness around wounded skin area at 2% administered topically twice daily for 5 consecutive days measured 12 hrs post last dose relative to control; assay type: organism-based; settings: in vivo, topical_or_ocular
In short: (§1)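 Female Balb/c mice, 8 weeks old, n=5 per group. Intradermal injection of 40 μL of 1.32×10^9 CFU/mL USA300; a wound formed by ~66 h. Treated topically with a 2% suspension in petroleum jelly twice daily for 5 days; the vehicle group served as control. Wounds excised 12 h after the last dose, homogenized in PBS and plated on mannitol salt agar; sites also observed for redness and swelling.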

Staphylococcus aureus [2] = test: Antibacterial activity against methicillin-resistant Staphylococcus aureus USA300 after 20 hrs by broth microdilution assay; assay type: functional; settings: USA300, 20 h
In short: (§2)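 Broth microdilution per CLSI in cation-adjusted Mueller Hinton broth. Compounds serially diluted, in triplicate. Incubation at 37 °C for at least 20 hours. MIC taken as the lowest concentration with no visible bacterial growth.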

Staphylococcus aureus [3] = test: Potency index, ratio of vancomycin MIC to compound MIC for antibacterial activity against vancomycin-resistant Staphylococcus aureus VRS12; assay type: functional
J774 = test: Cytotoxicity against mouse J774 cells assessed as reduction in cell viability up to 8 ug/ml after 24 hrs by MTS assay; assay type: cell-based; settings: j774, 24 h
In short: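 J774 murine macrophages were grown in DMEM with 10% FBS at 37 °C, 5% CO2. Compounds were tested at 8, 16 and 32 μg/mL in triplicate for 24 h, with a DMSO-matched control. MTS was added for 4 h and absorbance read at 490 nm. Viability is given as % of DMSO control (mean ± SD); Student t-test with Holm-Sidak test.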

Staphylococcus aureus [4] = test: Ratio of MBC to MIC for vancomycin-resistant Staphylococcus aureus VRS11a; assay type: functional
In short: (§3)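 MBC/MIC ratio. […] MBC by plating no-growth wells onto tryptic soy agar at 37 °C for at least 18 h; taken as the concentration giving 99.9% growth inhibition.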

Staphylococcus aureus [5] = test: Bactericidal activity against methicillin-resistant Staphylococcus aureus NRS119 up to 18 hrs by broth microdilution assay; assay type: functional; settings: NRS119, 18 h, read-out: MBC99.9
[6] = Induction of proton motive force collapse in Escherichia coli inverted membrane vesicle in presence of ATP-driven PMF generation system by ACMA-based fluorescence assay; assay type: functional, cell membranes
In short: (§4)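 E. coli inverted membrane vesicles had proton motive force generated either by ATP or by succinate/O2. PMF collapse was followed as a dose response to give EC50, with CCCP as the reference uncoupler.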

Rattus norvegicus [7] = test: Half life in Sprague-Dawley rat at 2 uM administered as single iv bolus dose by LC-MS/MS analysis; assay type: ADME, organism-based; settings: in vivo
In short: (§5)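 Male naïve Sprague-Dawley rats (three animals) received an IV bolus of a 2 μM solution. EDTA-K2 blood was sampled over 12 h post dose. Plasma was protein-precipitated with acetonitrile and quantified by LC/MS/MS. Parameters came from two-compartmental pharmacokinetic analysis.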

Staphylococcus aureus [8] = test: Bactericidal activity against methicillin resistant vancomycin-resistant Staphylococcus aureus VRS10 up to 18 hrs by broth microdilution assay; assay type: functional; settings: VRS10, 18 h, read-out: MBC99.9
Staphylococcus aureus [9] = test: Ratio of MBC to MIC for vancomycin-resistant Staphylococcus aureus VRS12; assay type: functional; in short: as §3
Staphylococcus aureus [10] = test: Bactericidal activity against methicillin resistant vancomycin-resistant Staphylococcus aureus VRS12 up to 18 hrs by broth microdilution assay; assay type: functional; settings: VRS12, 18 h, read-out: MBC99.9
In short: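 MBC set up from the MIC plates. Aliquots from wells with no growth spotted onto tryptic soy agar and incubated at 37 °C for at least 18 hours. MBC taken as the lowest concentration giving 99.9% inhibition of bacterial growth.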

Staphylococcus aureus [11] = test: Antibacterial activity against methicillin-resistant Staphylococcus aureus NRS119 after 20 hrs by broth microdilution assay; assay type: functional; settings: NRS119, 20 h; in short: as §2
Staphylococcus aureus [12] = test: Inhibition of UPPS/UPPP in vancomycin-resistant Staphylococcus aureus VRS10 assessed as potentiation of vancomycin-induced antibacterial activity by measuring fold reduction in vancomycin MIC at 0.5 times MIC preincubated for 30 mins followed by vancomycin addition measured after 20 to 22 hrs by broth microdilution assay relative to control
In short: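 VRS10 suspension pre-exposed to compound at ½ × MIC for 30 min at room temperature. […] Incubation at 37 °C for 20–22 h before the MIC was read; untreated bacteria served as control.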

Rattus norvegicus [13] = test: AUC in Sprague-Dawley rat at 2 uM administered as single iv bolus dose by LC-MS/MS analysis; assay type: ADME, organism-based; settings: in vivo; in short: as §5
Mus musculus [14] = test: Induction of inflammation in Balb/c mouse infected with methicillin-resistant Staphylococcus aureus USA300 assessed as swelling around wounded skin area at 2% administered topically twice daily for 5 consecutive days measured 12 hrs post last dose; assay type: organism-based; settings: in vivo, topical_or_ocular; in short: as §1
HRT-18 cell line = test: Cytotoxicity against human HRT18 cells assessed as reduction in cell viability up to 32 ug/ml after 2 hrs by MTS assay; assay type: cell-based; settings: hrt-18, 2 h
Staphylococcus aureus [15] = test: Antibacterial activity against methicillin-resistant Staphylococcus aureus NRS123 (USA400) infected in mouse J774 cells at 8 ug/ml after 24 hrs; assay type: functional, organism-based
In short: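 J774 macrophages grown in DMEM with 10% FBS at 37 °C, 5% CO2. Infected with USA400 at MOI ~100:1 for 1 h, then washed with gentamicin 50 μg/mL. Treated in triplicate wells for 24 h, washed with gentamicin again and lysed with 0.1% Triton X-100. Lysate plated on tryptic soy agar for 18–22 h; CFU/mL counted.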

Staphylococcus aureus [16] = test: Bactericidal activity against methicillin-resistant Staphylococcus aureus NRS123 (USA400) at 4 times MIC after 24 hrs by time kill assay; assay type: functional, organism-based
[17] = Terminal phase volume of distribution in Sprague-Dawley rat at 2 uM administered as single iv bolus dose by LC-MS/MS analysis; assay type: ADME, organism-based; settings: in vivo, read-out: Vbeta; in short: as §5
[18] = Induction of proton motive force collapse in Escherichia coli inverted membrane vesicle in presence of succinate/O2-driven PMF generation system by ACMA-based fluorescence assay; assay type: functional, cell membranes; in short: as §4
Staphylococcus aureus [19] = test: Antibacterial activity against methicillin-resistant Staphylococcus aureus NRS123 (USA400) after 20 hrs by broth microdilution assay; assay type: functional; in short: as §2
[20] = Efflux ratio of apparent permeability in human Caco2 cells at 10 uM after 60 mins by LC-MS/MS analysis; assay type: ADME, cell-based; settings: caco-2, 1 h
In short: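 Caco-2 monolayers were seeded at 1 × 10^5 cells/cm2 and differentiated for three weeks. Test article was at 10 μM (1% DMSO) in HBSS-MES pH 6.5 or HBSS-HEPES pH 7.4 and added to the donor side. Incubation ran 60 min (A→B) or 40 min (B→A), and receiver buffer was analysed by LC/MS/MS. Lucifer yellow and fluorescein checked monolayer integrity. Efflux ratio = Papp(B→A)/Papp(A→B).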

Staphylococcus aureus [21] = test: Antibacterial activity against methicillin-resistant Staphylococcus aureus USA300 infected in Caenorhabditis elegans AU37 assessed as reduction in bacterial burden at 20 ug/ml after 18 hrs relative to control; assay type: functional; parameters: scale not given: the % may be the effect or the level left
In short: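 L4-stage C. elegans AU37 infected on USA300 lawns for 6 h and washed with M9 buffer. 25–30 worms per well exposed to 20 μg/mL for 18 h, in triplicate. Worms then lysed and plated on TSA with 5 μg/mL nalidixic acid for 17 h at 37 °C. CFU per worm expressed as % reduction versus PBS.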

Staphylococcus aureus [22] = test: Antibacterial activity against methicillin-resistant Staphylococcus aureus NRS107 after 20 hrs by broth microdilution assay; assay type: functional; settings: NRS107, 20 h; in short: as §2

With `C/C(=N\NC(=N)N)c1sc(-c2ccc(C#CC3CC3)cc2)nc1C` the Activity (Mus musculus [1]) was “Non-Toxic”, the MIC (Staphylococcus aureus [2]) was 2 µg/mL (≈ 5.93 µM) and the Ratio (Staphylococcus aureus [3]) was 8. For the same molecule, the Activity (J774) was “Non-Toxic”, the Ratio (Staphylococcus aureus [4]) was “<=3” and the MBC (Staphylococcus aureus [5]) was 2 µg/mL (≈ 5.93 µM). For the same molecule, the pEC50 [6] was 4.62, the t1/2 (Rattus norvegicus [7]) was 4.43 h and the MBC (Staphylococcus aureus [8]) was 4 µg/mL (≈ 11.9 µM). The Ratio (Staphylococcus aureus [9]) was “<=3”, the MBC (Staphylococcus aureus [10]) was 2 µg/mL (≈ 5.93 µM) and the MIC (Staphylococcus aureus [11]) was 2 µg/mL (≈ 5.93 µM). The fold change (FC) (Staphylococcus aureus [12]) was 512, the AUC (Rattus norvegicus [13]) was 690 ng·h/mL and the Activity (Mus musculus [14]) was “Non-Toxic”. For the same molecule, the Activity (HRT-18 cell line) was “Non-Toxic”, the Activity (Staphylococcus aureus [15]) was “inactive” and the Activity (Staphylococcus aureus [16]) was “Active”. For the same molecule, the Vd at 2 µM [17] was 18.5 L, the pEC50 [18] was 4.55 and the MIC (Staphylococcus aureus [19]) was 2 µg/mL (≈ 5.93 µM). It also gave a Ratio [20] of 69, an Activity (Staphylococcus aureus [21]) of 90% and an MIC (Staphylococcus aureus [22]) of 2 µg/mL (≈ 5.93 µM).
